Fh CTSL1 inh: cathepsin L1 inhibition, PFM18AAP counter-screen; AID 1906; 0.49% of 300,000 active; recombinant F. hepatica cathepsin L1, Z-Leu-Arg-MCA fluorescence; inhibition, % at 5.96 µM;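 active = inhibition above the mean of all tested compounds plus 3 SD, set per screening campaign, cut at about 17% in these data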;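 also: 0% = plate median of test compound wells and 100% = 1 µM Z-Phe-Ala-diazomethylketone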
UBC13 inh: blocks human UBC13 polyubiquitin chain formation. TR-FRET. inhibition, % at 20 µM. 0.47% of 330,000 active; in the data active = inhibition above about 45%, passing the limit was not always enough
PREPL inh: human PREPL enzyme inhibition; 0.68% of 320,000 active; inhibition, % at 5.96 µM; Q4J6C6; recombinant PREPL, fluorescence polarization activity-based probe; AID 2751; in the data active = inhibition above about 43%;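 also: 0% = enzyme with DMSO and 100% = wells lacking enzyme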
Target sequence (Q4J6C6 whole entry, looked up): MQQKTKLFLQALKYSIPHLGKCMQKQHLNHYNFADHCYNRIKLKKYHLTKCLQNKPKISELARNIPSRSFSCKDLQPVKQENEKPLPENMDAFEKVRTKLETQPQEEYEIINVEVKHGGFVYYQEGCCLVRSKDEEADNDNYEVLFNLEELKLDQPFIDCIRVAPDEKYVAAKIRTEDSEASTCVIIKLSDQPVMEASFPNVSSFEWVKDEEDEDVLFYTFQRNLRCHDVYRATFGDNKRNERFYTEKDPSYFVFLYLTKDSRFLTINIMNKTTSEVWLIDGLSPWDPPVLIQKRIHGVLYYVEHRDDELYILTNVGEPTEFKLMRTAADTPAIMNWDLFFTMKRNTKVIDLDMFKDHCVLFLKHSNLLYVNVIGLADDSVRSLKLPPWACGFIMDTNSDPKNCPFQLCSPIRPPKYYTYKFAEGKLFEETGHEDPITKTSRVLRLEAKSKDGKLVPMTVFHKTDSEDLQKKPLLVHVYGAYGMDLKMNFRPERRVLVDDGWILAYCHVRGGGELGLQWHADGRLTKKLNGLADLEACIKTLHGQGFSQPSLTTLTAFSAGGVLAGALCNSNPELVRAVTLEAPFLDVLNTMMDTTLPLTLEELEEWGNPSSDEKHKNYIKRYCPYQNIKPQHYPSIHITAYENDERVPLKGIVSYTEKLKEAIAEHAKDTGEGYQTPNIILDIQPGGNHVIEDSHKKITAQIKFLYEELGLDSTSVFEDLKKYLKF
PP1 counter: PP1-alpha (human) inhibition in PP5 counter-screen. AID 2235. P62136. 0.9% of 320,000 active. purified PP1alpha, OMFP fluorescence. inhibition, % at 6.7 µM;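 active = inhibition above the mean inhibition of all tested compounds plus 3 SD, computed separately for each screening campaign, cut at about 15% in these data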
UCH37 inh: blocks the human deubiquitinase UCH37; Q9Y5K5; purified proteasome/UCH37, Ub-AMC cleavage fluorescence; inhibition, % (no concentration beside the values); 0.33% of 330,000 active; AID 588478;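 active = mean inhibition over replicate wells above about 20%, limit read from the data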;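 also: 0% = compound-free wells with enzyme and 100% = wells lacking proteasome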
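Test system – human UCH37 enzyme supplied as purified proteasome complex · Incubation – 30 min preincubation with enzyme, 25 min cleavage at room temperature · Detection – AMC fluorescence from Ub-AMC cleavage, excitation 355 nm, emission 460 nm · Benchmarks – no-proteasome wells (full inhibition) and compound-free wells (no inhibition)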
PP5 inh: PP5 (human) phosphatase inhibition | P53041 | purified PP5c, OMFP substrate fluorescence | inhibition, % at 6.7 µM | 0.18% of 320,000 active;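 active = inhibition above the campaign's mean inhibition across all tested compounds plus 3 SD, cut at about 9.5% in these data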;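 also: 0% = DMSO only and 100% = 100 µM cantharidin control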
* hit, by the source's call; nt = no result shown. Shown are actives, neighbours in structure and some others; about 2.3% of the full set was active somewhere.

SMILES | Fh CTSL1 inh | UBC13 inh | PREPL inh | PP1 counter | UCH37 inh | PP5 inh
Cc1c(C=NNC(=O)C2COc3ccccc3O2)c2ccccc2n1C (stereo not given) | nt | nt | nt | nt | 7 | nt
O=C(Nc1cc(Sc2ccccn2)cc([N+](=O)[O-])c1)c1ccc([N+](=O)[O-])cc1 | 3 | -3 | 19 | 16* | nt | 5
CCn1c(SCC(=O)NN=C/C=C\c2ccco2)nc2ccccc21 | nt | nt | nt | nt | 4 | nt
NC(N)=NN=Cc1ccc(OCc2ccccc2)cc1 | nt | nt | nt | nt | 3 | nt
COc1ccc(C2C(C#N)=C3NC(=O)c4c(sc5c4CCCCC5)N3C3=C2C(=O)CC(C)(C)C3)cc1 (stereo not given) | 3 | -42 | -2 | 16* | -27 | 1
O=C(O)CN1C(=O)/C(=C\c2cccc(OCc3ccc(F)cc3)c2)SC1=S | nt | -16 | nt | nt | 15 | nt
Clc1ccc(-c2ccc(CNCc3ccccn3)o2)cc1 | -1 | -1 | 37 | 7 | 4 | 2
Cc1ccc(OCC(=O)NN=Cc2cccc3cccnc23)cc1 | nt | nt | nt | nt | 2 | nt
O=C(Nc1ccc2c(c1)CCC2)C1CCN(c2ncccn2)CC1 | 3 | -8 | 5 | -3 | 0 | -1
O=C(c1cnn2ccccc12)N(Cc1ccco1)C1CCCC1 | 47* | 3 | 6 | -1 | 5 | 0
O=c1[nH]c(C2CCN(S(=O)(=O)/C=C/c3ccccc3)CC2)nc2c1nnn2Cc1ccccc1 | 6 | 6 | 9 | 15* | 1 | 2
CN(C(=O)c1ccc(NC(=O)Cc2cccc(NC(=O)C3CCN(C(=O)C4CCCC4)CC3)c2)cc1)C1CCCC1 | nt | 4 | -2 | -2 | 22* | 3
O=C(c1cc(-c2cccc(Cl)c2)on1)N1CCN(c2ccc(F)cc2)CC1 | 0 | 8 | -10 | 1 | -3 | 2
CCCc1c(C(=O)NN=Cc2c(OC)ccc3ccccc23)nnn1-c1nonc1N | nt | nt | nt | nt | -67 | nt
O=C(NN=C/C=C\c1ccccc1[N+](=O)[O-])c1ccccn1 | nt | nt | nt | nt | 12 | nt
Cc1cc(C)cc(OCC(=O)Nc2ccc(N3CCN(C(=O)c4ccco4)CC3)cc2)c1 | 4 | -8 | 23 | 1 | -3 | 3
CC(=NNc1ccc(C(=O)O)cc1)c1ccc(O)c(O)c1O | nt | nt | nt | nt | 21* | nt
CC1Cc2ccccc2N1C(=O)c1cnc2n(c1=O)CCS2 (stereo not given) | 66* | -20 | -2 | 1 | 0 | 4
CCc1n[nH]c(=S)n1N=Cc1ccccc1OCc1ccc(Cl)cc1 | nt | nt | nt | nt | 4 | nt
CC(C)(C)c1cc[n+](-c2[nH]c(=O)sc2C=N/N=C(\[O-])c2ccccc2)cc1 | nt | nt | nt | nt | 21* | nt
COc1ccccc1C(=O)Nc1ccc(N2CCCCC2)cc1 | -1 | -4 | 9 | -3 | 4 | 2
N#Cc1cc(Oc2cccc3cccnc23)c(-n2nnc3ccccc32)cc1C#N | -3 | -5 | 23 | 16* | 2 | 6
O=[N+]([O-])c1cc(Cl)ccc1N1CCCCC1 | -8 | -18 | 5 | -2 | 3 | 0
COc1ccccc1/C=C\C(=O)NCC(=O)NN=C(C)Cc1ccccc1 | nt | nt | nt | nt | -10 | nt
COc1cc(/C(C)=N\NC(N)=S)cc(OC)c1OC | 18* | 10 | 8 | 1 | nt | -1
SMILES | Fh CTSL1 inh | UBC13 inh | PREPL inh | PP1 counter | UCH37 inh | PP5 inh
CC(=NNC(=O)c1cc2ccccc2cc1O)c1ccco1 | nt | nt | nt | nt | 6 | nt
O=C(OC[C@H]1O[C@@H](OC(=O)c2cc(O)c(O)c(OC(=O)c3cc(O)c(O)c(O)c3)c2)[C@H](OC(=O)c2cc(O)c(O)c(OC(=O)c3cc(O)c(O)c(O)c3)c2)[C@@H](OC(=O)c2cc(O)c(O)c(OC(=O)c3cc(O)c(O)c(O)c3)c2)[C@@H]1OC(=O)c1cc(O)c(O)c(OC(=O)c2cc(O)c(O)c(O)c2)c1)c1cc(O)c(O)c(OC(=O)c2cc(O)c(O)c(O)c2)c1 | 10 | nt | 104* | 82* | nt | 4
NC(=S)N/N=C/c1cc([N+](=O)[O-])ccc1OCCOc1ccccc1 | 81* | -6 | 1 | 1 | nt | 0
CC(C)(C)c1ccc(C(=O)NN=C2C3CN4CCN(C3)CC2(c2ccccc2)C4)cc1 | nt | nt | nt | nt | -1 | nt
COc1cc(NC(=O)c2sc3ncn(CC(=O)N4CCCC(C)C4)c(=O)c3c2C)cc(OC)c1OC (stereo not given) | 4 | 2 | 4 | 17* | 4 | 1
COc1ccc(-c2cc(CNC(=O)CCl)on2)cc1 | 22* | 4 | 0 | -2 | 2 | 1
CC(=O)c1sc(NN=Cc2cccc(O)c2)nc1C | nt | nt | nt | nt | -5 | nt
O=C(CSCCc1ccccn1)Nc1cccnc1 | 9 | -7 | 14 | -1 | 23* | -9
O=C(COc1ccc(F)cc1)Nc1cc(S(=O)(=O)N2CCCCC2)ccc1N1CCCCC1 | -7 | -17 | 7 | 16* | -1 | 0
CC1CCCCC1NC(=O)/C=C/c1nc2ccccc2s1 (stereo not given) | 23* | 2 | 2 | 1 | -16 | 1
COC(=O)[C@@]12CCCCN1[C@H](c1ccc(-c3ccccc3)cc1)[C@H]1C(=O)N(C)C(=O)[C@H]12 | 4 | 8 | 3 | 3 | -2 | 2
CC(=NNC(=O)c1ccc(Cl)cc1)c1cccc(NC(=O)c2cccnc2)c1 | nt | nt | nt | nt | 2 | nt
O=C(O)c1cccc(NC(=O)c2cn(-c3ccccc3)nc2-c2cc3ccccc3o2)c1 | 7 | -10 | -8 | 16* | 3 | 4
Cc1ccc(OCC(=O)NN=Cc2cn(C)c3ccccc23)c([N+](=O)[O-])c1 | nt | nt | nt | nt | 3 | nt
Oc1c(Br)cc(Br)cc1CNc1cccc2cccnc12 | 29* | -64 | 14 | 8 | 6 | 3
COCCn1nnnc1C(c1cccs1)N1CCN(c2nc3ccccc3s2)CC1 (stereo not given) | 3 | 5 | 50* | -1 | 1 | 5
Cc1ccccc1CS(=O)(=O)CCC(=O)NCCCN1CCN(c2ccccc2F)CC1 | -1 | 13 | 27 | -4 | 33* | 0
CN(C(=O)CSc1ncnc2scc(-c3ccccc3)c12)C1CCS(=O)(=O)C1 (stereo not given) | 17* | 0 | 3 | -2 | -1 | -3
CC(=O)N(Cc1cc(=O)[nH]c2ccccc12)c1cccc(C)c1 | -1 | 3 | -7 | 2 | -2 | 3
COc1ccc(NC(=O)CCl)cn1 | 17* | -12 | 3 | 1 | nt | 1
O=C(O)c1cccc(Nc2ccc([N+](=O)[O-])c3nonc23)c1 | 0 | -212 | -8 | 5 | 24* | 1
O=C1C2CC=C(Cl)CC2C(=O)N1CCCCCCN1C(=O)C2CC=C(Cl)CC2C1=O (stereo not given) | 42* | -6 | 6 | 3 | 3 | 3
O=C(CCl)Nc1cc2[nH]c(=O)[nH]c2cc1Br | 25* | -8 | 8 | -1 | 6 | 1
O=c1[nH]c(/C=C\c2cccs2)nc(O)c1[N+](=O)[O-] | 8 | 1 | 1 | 2 | 21* | 2
COC(=O)c1cc2c(=O)n3ccccc3nc2n(Cc2cccnc2)c1=N | -1 | 0 | 4 | -2 | -300 | 3
Cc1cc(C)n(C(=O)CN2C(=O)c3ccccc3C2=O)n1 | -4 | -1 | 5 | -2 | 5 | 2
Cc1ccc(C=NNC(=O)c2ccccc2OCc2cccc(Br)c2)o1 | nt | nt | nt | nt | 3 | nt
O=c1[nH]c2ccccc2nc1NCc1ccccc1 | -1 | 0 | 3 | 2 | -25 | 3
Cc1c2ccccc2cc[n+]1CCCS(=O)(=O)[O-] | -1 | -1 | -5 | -6 | -9 | 0
C#CCOCCOCCOCCNc1nc(N2CCN(C(=O)Cn3cc(CCCCN)nn3)CC2)nc(N2CCN(C(=O)Cn3cc(CCCCN)nn3)CC2)n1 | 2 | 26 | 7 | -9 | 6 | -7

Bioassay records: PubChem BioAssay, several laboratories
